# Measurements from ChEMBL document CHEMBL1123589, “Phenylpiperazine-based radiopharmaceuticals for brain imaging. 3. Synthesis and evaluation of radioiodinated 1-alkyl-4-phenylpiperazines” (J Med Chem, 1987).
# Tests used:
# Settings in all cases: in vivo
# [1] = tested on: Rattus norvegicus; assay: The biodistribution of the [125I]-labeled compound in rats after intravenous injection was evaluated in brain at 1.00 hrs; (ID.kg/g); assay type: ADME, organism-based
# How it was run: (§1)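 Male Sprague-Dawley rats (250–300 g) under ether anesthesia were given an iv injection of no-carrier-added 125I-labelled agent (10–15 μCi in 0.1 mL saline). The agent was iodinated with chloramine-T in acetate buffer and purified by C-18 HPLC. Groups of N = 3 were killed at 0.25, 1 and 4 h. Blood and tissues were weighed and γ-counted. Values are % ID·kg/g, mean (range).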
# [2] = tested on: Rattus norvegicus; assay: The biodistribution of the [125I]-labeled compound in rats after intravenous injection was evaluated in fat at 0.25 hr; value ranges from 0.07-0.09 (ID.kg/g); assay type: ADME, organism-based, Adipose tissue; how it was run: as §1
# [3] = tested on: Rattus norvegicus; assay: The biodistribution of the [125I]-labeled compound in rats after intravenous injection was evaluated in liver at 0.25 hr; value ranges from 0.24-0.40 (ID.kg/g); assay type: ADME, organism-based
# How it was run: (§2)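 Male Sprague-Dawley rats (250–300 g), under ether anesthesia, given 10–15 μCi of the NCA ¹²⁵I-labeled agent iv in 0.1 mL saline. Groups of N = 3 were killed at 0.25, 1 or 4 h. Blood and tissues were removed, weighed and counted in a γ-well scintillation counter. Values are mean % ID·kg/g (range).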
# [4] = tested on: Rattus norvegicus; assay: The biodistribution of the [125I]-labeled compound in rats after intravenous injection was evaluated in adrenal at 1.00 hrs; value ranges from 0.12-0.19 (ID.kg/g); assay type: ADME, organism-based; how it was run: as §1
# [5] = tested on: Rattus norvegicus; assay: The biodistribution of the [125I]-labeled compound in rats after intravenous injection was evaluated in blood at 0.25 hrs (ID.kg/g); assay type: ADME, organism-based; how it was run: as §1
# [6] = tested on: Rattus norvegicus; assay: The biodistribution of the [125I]-labeled compound in rats after intravenous injection was evaluated in brain at 4.00 hrs (ID.kg/g); assay type: ADME, organism-based; how it was run: as §1
# [7] = tested on: Rattus norvegicus; assay: The biodistribution of the [125I]-labeled compound in rats after intravenous injection was evaluated in adrenal at 4.00 hrs; value ranges from 0.11-0.13 (ID.kg/g); assay type: ADME, organism-based; how it was run: as §1
# [8] = tested on: Rattus norvegicus; assay: The biodistribution of the [125I]-labeled compound in rats after intravenous injection was evaluated in muscle at 0.25 hrs; value ranges from 0.06-0.07 (ID.kg/g); assay type: ADME, organism-based, Muscle tissue
# How it was run: (§3)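 Male Sprague-Dawley rats (250–300 g) under ether anesthesia given iv 0.1 mL saline containing 10–15 μCi of NCA ¹²⁵I-labeled agent (chloramine-T iodination, HPLC-purified). Groups of 3 killed at 0.25, 1 and 4 h. Blood and tissues excised, weighed and γ-counted. Values are mean (range) of % injected dose × body mass (kg) per gram of tissue.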
# [9] = tested on: Rattus norvegicus; assay: The biodistribution of the [125I]-labeled compound in rats after intravenous injection was evaluated in lung at 0.25 hrs (ID.kg/g); assay type: ADME, organism-based; how it was run: as §2
# [10] = tested on: Rattus norvegicus; assay: The biodistribution of the [125I]-labeled compound in rats after intravenous injection was evaluated in thyroid at 0.25 hrs (ID.kg/g); assay type: ADME, organism-based, Thyroid gland; how it was run: as §3
# [11] = tested on: Rattus norvegicus; assay: The biodistribution of the [125I]-labeled compound in rats after intravenous injection was evaluated in liver at 4.00 hrs; value ranges from 0.19-0.21 (ID.kg/g); assay type: ADME, organism-based; how it was run: as §2
# [12] = tested on: Rattus norvegicus; assay: The biodistribution of the [125I]-labeled compound in rats after intravenous injection was evaluated in lung at 1.00 hrs (ID.kg/g); assay type: ADME, organism-based; how it was run: as §2
# [13] = tested on: Rattus norvegicus; assay: The biodistribution of the [125I]-labeled compound in rats after intravenous injection was evaluated in heart at 0.25 hrs; value ranges from 0.10-0.11 (ID.kg/g); assay type: ADME, organism-based; how it was run: as §1
# [14] = tested on: Rattus norvegicus; assay: The biodistribution of the [125I]-labeled compound in rats after intravenous injection was evaluated in thyroid at 4.00 hrs; value ranges from 2.48-3.53 (ID.kg/g); assay type: ADME, organism-based, Thyroid gland; how it was run: as §3
# [15] = tested on: Rattus norvegicus; assay: The biodistribution of the [125I]-labeled compound in rats after intravenous injection was evaluated in fat at 4.00 hrs; value ranges from 0.06-0.07 (ID.kg/g); assay type: ADME, organism-based, Adipose tissue; how it was run: as §1
# [16] = tested on: Rattus norvegicus; assay: The biodistribution of the [125I]-labeled compound in rats after intravenous injection was evaluated in fat at 1.00 hrs; value ranges from 0.08-0.12 (ID.kg/g); assay type: ADME, organism-based, Adipose tissue; how it was run: as §1
# [17] = tested on: Rattus norvegicus; assay: The biodistribution of the [125I]-labeled compound in rats after intravenous injection was evaluated in kidney at 4.00 hrs; value ranges from 0.14-0.21 (ID.kg/g); assay type: ADME, organism-based; how it was run: as §2
# [18] = tested on: Rattus norvegicus; assay: The biodistribution of the [125I]-labeled compound in rats after intravenous injection was evaluated in muscle at 1.00 hrs; value ranges from 0.03-0.05 (ID.kg/g); assay type: ADME, organism-based, Muscle tissue; how it was run: as §3
# [19] = tested on: Rattus norvegicus; assay: The biodistribution of the [125I]-labeled compound in rats after intravenous injection was evaluated in kidney at 0.25 hr; value ranges from 0.31-0.38 (ID.kg/g); assay type: ADME, organism-based; how it was run: as §2
# [20] = tested on: Rattus norvegicus; assay: The biodistribution of the [125I]-labeled compound in rats after intravenous injection was evaluated in lung at 4.00 hrs (ID.kg/g); assay type: ADME, organism-based; how it was run: as §2
# [21] = tested on: Rattus norvegicus; assay: The biodistribution of the [125I]-labeled compound in rats after intravenous injection was evaluated in brain at 0.25 hrs; value ranges from 0.19-0.26 (ID.kg/g); assay type: ADME, organism-based
# [22] = tested on: Rattus norvegicus; assay: The biodistribution of the [125I]-labeled compound in rats after intravenous injection was evaluated in blood at 1.00 hrs (ID.kg/g); assay type: ADME, organism-based; how it was run: as §1
# [23] = tested on: Rattus norvegicus; assay: The biodistribution of the [125I]-labeled compound in rats after intravenous injection was evaluated in liver at 1.00 hrs; value ranges from 0.27-0.47 (ID.kg/g); assay type: ADME, organism-based; how it was run: as §2
# [24] = tested on: Rattus norvegicus; assay: The biodistribution of the [125I]-labeled compound in rats after intravenous injection was evaluated in thyroid at 1.00 hrs value ranges from 2.04-2.76( ID.kg/g); assay type: ADME, organism-based, Thyroid gland; how it was run: as §3
# [25] = tested on: Rattus norvegicus; assay: The biodistribution of the [125I]-labeled compound in rats after intravenous injection was evaluated in heart at 4.00 hrs; value ranges from 0.12-0.14 (ID.kg/g); assay type: ADME, organism-based; how it was run: as §2
# [26] = tested on: Rattus norvegicus; assay: The biodistribution of the [125I]-labeled compound in rats after intravenous injection was evaluated in heart at 1.00 hrs; value ranges from 0.11-0.13 (ID.kg/g); assay type: ADME, organism-based; how it was run: as §1
# [27] = tested on: Rattus norvegicus; assay: The biodistribution of the [125I]-labeled compound in rats after intravenous injection was evaluated in adrenal at 0.25 hrs; value ranges from 0.22-0.37 (ID.kg/g); assay type: ADME, organism-based; how it was run: as §1
# [28] = tested on: Rattus norvegicus; assay: The biodistribution of the [125I]-labeled compound in rats after intravenous injection was evaluated in blood at 4.00 hrs (ID.kg/g); assay type: ADME, organism-based; how it was run: as §1
# [29] = tested on: Rattus norvegicus; assay: The biodistribution of the [125I]-labeled compound in rats after intravenous injection was evaluated in kidney at 1.00 hrs; value ranges from 0.28-0.33 (ID.kg/g); assay type: ADME, organism-based; how it was run: as §2
# [30] = tested on: Rattus norvegicus; assay: The biodistribution of the [125I]-labeled compound in rats after intravenous injection was evaluated in muscle at 4.00 hrs (ID.kg/g); assay type: ADME, organism-based, Muscle tissue; how it was run: as §3
compound,measurement,setting,value
CN1CCN(c2ccc(I)cc2)CC1,Biodistribution,[1],0.05%
same,Biodistribution,[2],0.09%
same,Biodistribution,[3],0.4%
same,Biodistribution,[4],0.19%
same,Biodistribution,[5],0.04 % ID·kg/g
same,Biodistribution,[6],0.05%
same,Biodistribution,[7],0.13%
same,Biodistribution,[8],0.07%
same,Biodistribution,[9],0.22%
same,Biodistribution,[10],0.96%
same,Biodistribution,[11],0.21%
same,Biodistribution,[12],0.2%
same,Biodistribution,[13],0.11%
same,Biodistribution,[14],3.53%
same,Biodistribution,[15],0.07%
same,Biodistribution,[16],0.12%
same,Biodistribution,[17],0.21%
same,Biodistribution,[18],0.05%
same,Biodistribution,[19],0.38%
same,Biodistribution,[20],0.09%
same,Biodistribution,[21],0.26%
same,Biodistribution,[22],0.04%
same,Biodistribution,[23],47%
same,Biodistribution,[24],2.76%
same,Biodistribution,[25],0.14%
same,Biodistribution,[26],0.13%
same,Biodistribution,[27],0.37%
same,Biodistribution,[28],0.02 % ID·kg/g
same,Biodistribution,[29],0.33%
same,Biodistribution,[30],0.02 %ID·kg/g
